Source: ChEMBL document CHEMBL3124807 (Eur J Med Chem, 2014)

Tests used:
[1] = Selectivity index, ratio of IC50 for ovine COX1 to IC50 for human recombinant COX2
Method in brief: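 IC50 (COX-1)/IC50 (COX-2). Both IC50 values come from the EIA described above, run with ovine COX-1 or human recombinant COX-2 under the same buffer, preincubation, arachidonic acid and duplicate conditions.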

[2] = molecular target: T1, Prostaglandin G/H synthase 1 (Ovis aries, UniProt P05979); test: Inhibition of ovine COX1 using arachidonic acid as substrate incubated for 10 mins prior to substrate addition measured after 2 mins by enzyme immunoassay
T1 sequence (P05979 whole entry): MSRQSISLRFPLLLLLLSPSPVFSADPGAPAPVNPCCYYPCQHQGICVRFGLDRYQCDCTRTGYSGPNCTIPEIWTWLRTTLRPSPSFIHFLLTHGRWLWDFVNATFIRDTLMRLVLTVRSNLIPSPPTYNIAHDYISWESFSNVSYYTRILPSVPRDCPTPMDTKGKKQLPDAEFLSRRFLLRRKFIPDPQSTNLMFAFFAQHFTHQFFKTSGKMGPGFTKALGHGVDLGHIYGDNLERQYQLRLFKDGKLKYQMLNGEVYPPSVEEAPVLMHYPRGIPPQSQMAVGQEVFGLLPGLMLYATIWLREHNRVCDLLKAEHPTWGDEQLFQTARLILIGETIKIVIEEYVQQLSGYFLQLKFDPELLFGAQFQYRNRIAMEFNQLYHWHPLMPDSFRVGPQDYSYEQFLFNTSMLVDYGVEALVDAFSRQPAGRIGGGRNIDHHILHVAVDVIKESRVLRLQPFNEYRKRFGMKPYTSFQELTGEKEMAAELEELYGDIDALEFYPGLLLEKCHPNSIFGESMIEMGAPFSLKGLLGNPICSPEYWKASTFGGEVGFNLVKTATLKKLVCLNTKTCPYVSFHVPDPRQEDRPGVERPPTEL
Method in brief: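 Ovine COX-1 in 0.1 M Tris-HCl pH 8.0 with 5 mM EDTA, 2 mM phenol and heme. Test concentrations were 0, 0.01, 0.1, 1, 10 and 50 (final volume 1 ml). Preincubated 10 min at 37 °C, then arachidonic acid (100) was added and the reaction was stopped with 1 M HCl after 2 min. PGF2α (from SnCl2 reduction of PGH2) was quantified by competitive EIA at 410 nm. IC50 was taken from the concentration–inhibition curve, duplicates.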

Rattus norvegicus [3] = test: Antiinflammatory activity in Wistar albino rat assessed as inhibition of formalin-induced paw edema at 50 mg/kg, po administered 1 hr prior to formalin challenge measured after 1 hr relative to control; type: functional
Method in brief: (§1)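 Adult male Wistar albino rats (120–150 g), five per group. Dosed orally at 50 mg/kg in 10% aqueous DMSO (v/v) 1 h before 0.1 ml of 2.5% formalin was injected subcutaneously into the right hind paw; vehicle-only control group. Paw thickness was measured by Vernier caliper at 0 h and at 30 min, 1, 2 and 3 h. Edema inhibition % = (Vc − Vt)/Vc × 100; means of five ± S.E.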

[4] = molecular target: T2, Prostaglandin G/H synthase 2 (Homo sapiens, UniProt P35354); test: Inhibition of human recombinant COX2 using arachidonic acid as substrate incubated for 10 mins prior to substrate addition measured after 2 mins by enzyme immunoassay
T2 sequence (P35354 whole entry): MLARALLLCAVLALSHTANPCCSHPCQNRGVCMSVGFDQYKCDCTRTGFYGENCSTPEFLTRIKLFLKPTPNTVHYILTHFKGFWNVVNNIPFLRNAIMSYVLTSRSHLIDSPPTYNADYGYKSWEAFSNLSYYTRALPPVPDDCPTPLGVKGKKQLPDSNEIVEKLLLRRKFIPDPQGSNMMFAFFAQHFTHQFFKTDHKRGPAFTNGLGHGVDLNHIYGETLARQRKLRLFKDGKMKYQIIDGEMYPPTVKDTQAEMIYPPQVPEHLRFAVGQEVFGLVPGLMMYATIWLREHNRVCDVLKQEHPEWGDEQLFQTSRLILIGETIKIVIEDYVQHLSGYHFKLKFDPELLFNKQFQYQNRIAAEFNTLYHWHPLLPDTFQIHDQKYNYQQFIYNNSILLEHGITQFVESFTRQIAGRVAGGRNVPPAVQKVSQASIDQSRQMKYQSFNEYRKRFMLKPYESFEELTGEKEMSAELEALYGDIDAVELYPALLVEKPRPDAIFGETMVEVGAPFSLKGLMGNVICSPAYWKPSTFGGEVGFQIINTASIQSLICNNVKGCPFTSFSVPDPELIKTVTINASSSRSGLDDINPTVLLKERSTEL

Rattus norvegicus [5] = test: Antiinflammatory activity in Wistar albino rat assessed as inhibition of formalin-induced paw edema at 50 mg/kg, po administered 1 hr prior to formalin challenge measured after 3 hrs relative to control; type: functional; method in brief: as §1
Rattus norvegicus [6] = test: Antiinflammatory activity in Wistar albino rat assessed as inhibition of formalin-induced paw edema at 50 mg/kg, po administered 1 hr prior to formalin challenge measured after 2 hrs relative to control; type: functional; method in brief: as §1
Rattus norvegicus [7] = test: Ulcerogenic effect in fasted Wistar albino rat at 50 mg/kg, po measured 2 hrs post last dose; type: toxicity, organism-based; set-up: dose 50 mg/kg, route oral; conditions: in vivo
Method in brief: (§2)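 Adult male Wistar albino rats (120–150 g), five per group, fasted 18 h before dosing. Oral doses were given for three successive days (test compounds 50 mg/kg, ibuprofen 25 mg/kg; control 10% aqueous DMSO), with feeding 2 h after dosing. Stomachs were removed 2 h after the last dose, opened along the greater curvature, rinsed with 0.9% NaCl and examined under a 10× lens. Ulcer index followed Robert's method (incidence/10, mean ulcer number, severity score).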

Rattus norvegicus [8] = test: Antiinflammatory activity in Wistar albino rat assessed as inhibition of formalin-induced paw edema at 50 mg/kg, po administered 1 hr prior to formalin challenge measured after 30 mins relative to control; type: functional; method in brief: as §1
Rattus norvegicus [9] = test: Ulcerogenic effect in fasted Wistar albino rat assessed as reduction in ulcerogenic potential at 50 mg/kg, po measured 2 hrs post last dose relative to celecoxib; type: toxicity, organism-based; set-up: dose 50 mg/kg, route oral; scale not given: the % may be the effect or the level left; conditions: in vivo
Rattus norvegicus [10] = test: Ulcerogenic effect in fasted Wistar albino rat at 25 mg/kg, po measured 2 hrs post last dose; type: toxicity, organism-based; set-up: dose 25 mg/kg, route oral; conditions: in vivo; method in brief: as §2

Row | SMILES | Ratio IC50 [1] | IC50 [2] | IC50 [4] | inhibition in vivo at 50 mg/kg (Rattus norvegicus [3]) | inhibition in vivo at 50 mg/kg (Rattus norvegicus [5]) | inhibition in vivo at 50 mg/kg (Rattus norvegicus [6]) | UI (Rattus norvegicus [7]) | inhibition in vivo at 50 mg/kg (Rattus norvegicus [8]) | Activity (Rattus norvegicus [9]) | UI (Rattus norvegicus [10])
1 | Cc1ccc(-c2cc(C(F)(F)F)nn2-c2ccc(S(N)(=O)=O)cc2)cc1 [CELECOXIB] |  |  |  | 100% | 100% | 100% | 16.12 | 94.4% |  | 
2 | COc1cc2occc2c(OC)c1-c1cc(-c2ccccc2)n(-c2ccc(S(N)(=O)=O)cc2)n1 | > 1.43 | > 50 µM | 35000 nM |  |  |  |  |  |  | 
3 | COc1c(-c2cc(-c3cccnc3)nn2-c2ccc(S(N)(=O)=O)cc2)c(O)c(OC)c2occc12 | > 139 | > 50 µM | 360 nM | 96.5% | 100% | 100% | 10.5 | 90.7% | 40% | 
4 | COc1cc2occc2c(OC)c1-c1cc(-c2ccc(F)cc2)n(-c2ccc(S(N)(=O)=O)cc2)n1 | > 109 | > 50 µM | 460 nM | 82.5% | 83.6% | 82.8% | 11.75 | 79.6% |  | 
5 | COc1cc2occc2c(OC)c1-c1cc(-c2ccc(Cl)cc2)n(-c2ccc(S(N)(=O)=O)cc2)n1 | > 1.93 | > 50 µM | 26000 nM |  |  |  |  |  |  | 
6 | COc1cc2occc2c(OC)c1-c1cc(-c2ccc(C(F)(F)F)cc2)n(-c2ccc(S(N)(=O)=O)cc2)n1 | > 147 | > 50 µM | 340 nM | 77.2% | 91.8% | 94.8% | 10.5 | 66.7% |  | 
7 | CC(C)Cc1ccc(C(C)C(=O)O)cc1 (centres undefined) [IBUPROFEN] |  |  |  |  |  |  |  |  |  | 22.32

The next lines start with results.

Row | Ratio IC50 [1] | IC50 [2] | IC50 [4] | SMILES | inhibition in vivo at 50 mg/kg (Rattus norvegicus [3]) | inhibition in vivo at 50 mg/kg (Rattus norvegicus [5]) | inhibition in vivo at 50 mg/kg (Rattus norvegicus [6]) | UI (Rattus norvegicus [7]) | inhibition in vivo at 50 mg/kg (Rattus norvegicus [8]) | Activity (Rattus norvegicus [9]) | UI (Rattus norvegicus [10])
8 | > 125 | > 50 µM | 400 nM | COc1c(-c2cc(-c3cccnc3)nn2-c2ccc(S(N)(=O)=O)cc2)c(O)cc2occc12 | 96.2% | 100% | 100% | 13.82 | 90.1% |  | 
9 | > 96.2 | > 50 µM | 520 nM | COc1c(-c2cc(C(F)(F)F)nn2-c2ccc(S(N)(=O)=O)cc2)c(O)c(OC)c2occc12 | 79% | 91.8% | 87.9% | 11.56 | 72.2% |  | 
10 | > 7.14 | > 50 µM | 7000 nM | COc1c(-c2cc(C(F)(F)F)nn2-c2ccc(S(N)(=O)=O)cc2)c(O)cc2occc12 |  |  |  |  |  |  | 
11 | > 6.67 | > 50 µM | 7500 nM | COc1c(-c2cc(C)nn2-c2ccc(S(N)(=O)=O)cc2)c(O)cc2occc12 |  |  |  |  |  |  | 
